Reference: ChEMBL document CHEMBL3632466, “Cembranoids from the Gum Resin of Boswellia carterii as Potential Antiulcerative Colitis Agents” (J Nat Prod, 2015)
Calls of active or inactive are those of the source. No cut-off for these calls is given here.

How the values were obtained:
[1] = molecular target: T1, X-box-binding protein 1 (Rattus norvegicus) (UniProt Q9R1S4); test: Transactivation of XBP1 in rat IEC-6 cells at 10 uM after 48 hrs by dual luciferase reporter gene assay relative to con2; format: cell-based
T1 sequence (whole entry): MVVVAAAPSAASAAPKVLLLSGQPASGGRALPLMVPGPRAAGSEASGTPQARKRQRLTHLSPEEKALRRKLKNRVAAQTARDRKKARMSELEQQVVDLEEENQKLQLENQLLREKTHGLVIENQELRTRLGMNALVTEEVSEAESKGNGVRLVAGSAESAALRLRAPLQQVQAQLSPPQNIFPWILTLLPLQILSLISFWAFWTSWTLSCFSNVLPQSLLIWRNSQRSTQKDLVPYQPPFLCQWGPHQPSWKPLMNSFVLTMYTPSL
In short: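 XBP 1 transcriptional activation measured by dual luciferase reporter detection. Con 2 is the pGL3-basic vector control, and activation is expressed as a fold ratio against it. Con 1 serves as background contrast, and 8-oxodihydrocoptisine is the positive control. Compounds are tested at 10 μM.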

[2] = Cytotoxicity against rat IEC-6 cells assessed as cell survival at 10 uM after 72 hrs by MTT assay relative to control; format: cell-based; conditions: read-out: Survival

Row | Compound | Activity [1] | viability at 72 h, 10 µM [2] [%] | fold change (FC) [1]
1 | CC(C)[C@@]12CC[C@@](C)(O1)[C@@H]1CC[C@@](C)(O1)[C@@H](O)C[C@@H]1O[C@@]1(C)[C@H](O)C2 | Active | 87 | 
2 | C/C1=C\[C@@H](O)C[C@@]2(C)O[C@@H]2C[C@]2(C(C)C)CC[C@@](C)(O2)[C@H](O)CC1 | Active | 87 | 
3 | C/C1=C\CC[C@@]2(C)O[C@@H]2C[C@]2(C(C)C)CC[C@@](C)(O2)[C@H](O)CC1 | Active | 87 | 
4 | C/C1=C\C[C@]2(C(C)C)CC[C@@](C)(O2)[C@@H]2CC[C@@](C)(O2)[C@@H](O)CC1=O (relative stereo) | Active | 87 | 
5 | CC(C)[C@@]12CC[C@@](C)(O1)[C@H](O)CC/C(C=O)=C/CC[C@@]1(C)O[C@@H]1C2 |  | 87 | 1.6
6 | C/C1=C\[C@@H](O)C[C@@]2(C)O[C@@H]2C[C@]2(C(C)C)CC[C@@](C)(O2)[C@H](O)CC1=O |  | 87 | 2.5
7 | O=c1c2c3c(ccc2cc2n1CCc1cc4c(cc1-2)OCO4)OCO3 |  |  | 2.2
8 | C/C1=C\CC[C@]2(C)O[C@H]2C[C@]2(C(C)C)CC[C@@](C)(O2)[C@H](O)CC1=O (relative stereo) | Active | 87 | 
9 | C/C1=C/C[C@@H](O)[C@@]2(C)CC[C@@](C(C)C)(C[C@@H](O)[C@]3(C)CC[C@H]1O3)O2 |  | 87 | 1.5
10 | C/C1=C\CC[C@@]2(C)O[C@@H]2C[C@]2(C(C)C)CC[C@@](C)(O2)[C@H](O)CC1=O (relative stereo) |  | 87 | 1.5
